Data published in PMC3367204 (Nucleic Acids Research, 2012).
Values after ≈ are worked out from the molar mass of the structure shown. Where two headings read alike, the source gives them in different places.

Tests used:
[1] = molecular target: T1, complex C prepared from E. coli ribosomes (PTase activity) (Escherichia coli, UniProt P60723+P61175); conditions: 4.5 mM Mg^2+ and 150 mM NH4^+; cited from earlier work
[2] = tested on: 23S rRNA of complex C prepared from E. coli ribosomes; assay: Footprinting; assay type: binding, Escherichia coli
Outline: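 Complex C (10 pmol; 100 nM) is incubated at 25°C in buffer B (50 mM HEPES/KOH pH 7.2, 4.5 mM Mg acetate, 150 mM NH4Cl, 5 mM DTT), optionally with 100 µM spermine. […] Probing uses DMS, kethoxal or CMCT, with 23S rRNA read by primer extension on 6% polyacrylamide/7 M urea gels. Band intensity is normalized to the no-compound control; means of three runs.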

E. coli mutant U754A = assay: Sensitivity to telithromycin of E. coli cells; assay type: cell-based; conditions: Escherichia coli, MUTANTU754A, read-out: IC50 (growth inhibition)
Outline: (§1)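 Preculture at OD560 0.700 is diluted into LB and grown at 37°C with or without test compound, until the untreated culture reaches OD560 0.700. IC50 is the concentration that lowers OD to halfway between 0.700 and the bottom plateau of the dose curve. Means of three independent experiments.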

[3] = molecular target: complex C containing ribosomes mutated in ribosomal protein L4: Lys63Glu (Escherichia coli, UniProt P60723+P61175, K63E); assay: Kinetics of telithromycin binding to complex C by competition with tylosin; conditions: for Kd: L4: Lys63Glu, 4.5 mM Mg^2+, 150 mM NH4^+
[4] = tested on: E. coli mutant L22: Δ82–84; assay: Sensitivity to telithromycin of E. coli cells; assay type: cell-based; conditions: Escherichia coli, read-out: IC50 (growth inhibition)
Outline: as §1

[5] = molecular target: T1, complex C prepared from E. coli ribosomes (PTase activity); assay: Puromycin reaction; assay type: biochemical; conditions: 2 μΜ telithromycin, 200 μΜ puromycin, buffer A, 25°C
Outline: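 Complex C from E. coli ribosomes reacts with 200 µM puromycin at 25°C in buffer A (100 mM Tris/HCl pH 7.2, 4.5 mM Mg acetate, 150 mM NH4Cl), alone or with 2 µM test compound or 2 µM tylosin. AcPhe-puromycin formation is followed over time. Means of three independent experiments.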

[6] = molecular target: complex C containing ribosomes mutated in ribosomal protein L22: Δ82–84 (Escherichia coli, UniProt P60723+P61175, DEL82-84); assay: Kinetics of telithromycin binding to complex C by competition with tylosin; conditions: for Kd: L22: Δ82–84, 4.5 mM Mg^2+, 150 mM NH4^+
[7] = molecular target: complex C (poly(U)-programmed E. coli ribosomes), wild-type (Escherichia coli, UniProt P60723+P61175); assay type: binding; conditions: for Kd: Wild-type; for Kd / koff: 4.5 mM Mg^2+, 150 mM NH4^+; for koff: read-out: koff,T, Wild-type
[8] = molecular target: complex C containing ribosomes with mutated 23S rRNA U754A (Escherichia coli, UniProt P60723+P61175); assay: Kinetics of telithromycin binding to complex C by competition with tylosin; conditions: for Kd: U754A, 4.5 mM Mg^2+, 150 mM NH4^+
E. coli mutant U2609C = assay: Sensitivity to telithromycin of E. coli cells; assay type: cell-based; conditions: Escherichia coli, MUTANTU2609C, read-out: IC50 (growth inhibition)
Outline: as §1

wild-type E. coli cells = assay: Sensitivity to telithromycin of E. coli cells; assay type: cell-based; conditions: Escherichia coli, read-out: IC50 (growth inhibition)
Outline: as §1

[9] = tested on: E. coli mutant L4: Lys63Glu; assay: Sensitivity to telithromycin of E. coli cells; assay type: cell-based; conditions: Escherichia coli, read-out: IC50 (growth inhibition)
Outline: as §1

[10] = tested on: complex C containing ribosomes with mutated 23S rRNA U2609C; assay: Kinetics of telithromycin binding to complex C by competition with tylosin; set-up: species or system Escherichia coli
[11] = C*T (final site), 4.5 mM Mg^2+ 150 mM NH4^+
[12] = C*T (final site), 4.5 mM Mg^2+ 150 mM NH4^+ 100 μΜ spermine
[13] = CT (initial site, 5 s), 4.5 mM Mg^2+ 150 mM NH4^+
[14] = CT (initial site, 5 s), 4.5 mM Mg^2+ 150 mM NH4^+ 100 μΜ spermine

CC[C@H]1OC(=O)C[C@@H](O)[C@H](C)[C@@H](O[C@@H]2O[C@H](C)[C@@H](O[C@H]3C[C@@](C)(O)[C@@H](O)[C@H](C)O3)[C@H](N(C)C)[C@H]2O)[C@@H](CC=O)C[C@@H](C)C(=O)/C=C/C(C)=C/[C@@H]1CO[C@@H]1O[C@H](C)[C@@H](O)[C@@H](OC)[C@H]1OC [tylosin]
Inhibition of AcPhe-puromycin synthesis [1]: inhibits

CC[C@H]1OC(=O)[C@H](C)C(=O)[C@H](C)[C@@H](O[C@@H]2O[C@H](C)C[C@H](N(C)C)[C@H]2O)[C@](C)(OC)C[C@@H](C)C(=O)[C@H](C)[C@H]2N(CCCCn3cnc(-c4cccnc4)c3)C(=O)O[C@]12C [telithromycin]
Relative reactivity of 23S rRNA residue A752 (ratio to complex C) [2, 11]: 0.30 ± 0.02 ^*^, ** | Relative reactivity of 23S rRNA residue A789 (ratio to complex C) [2, 11]: 0.89 ± 0.08 | Relative reactivity of 23S rRNA residue A2058 (ratio to complex C) [2, 11]: 0.25 ± 0.03 ^* | Relative reactivity of 23S rRNA residue A2059 (ratio to complex C) [2, 11]: 0.42 ± 0.03 ^* | Relative reactivity of 23S rRNA residue A2062 (ratio to complex C) [2, 11]: 1.28 ± 0.15 ^* | Relative reactivity of 23S rRNA residue C2611 (ratio to complex C) [2, 11]: 0.60 ± 0.08 ^* | Relative reactivity of 23S rRNA residue G2505 (ratio to complex C) [2, 11]: 0.78 ± 0.11 ^* | Relative reactivity of 23S rRNA residue U790 (ratio to complex C) [2, 11]: 0.85 ± 0.08 ^*^, ** | Relative reactivity of 23S rRNA residue U2609 (ratio to complex C) [2, 11]: 0.72 ± 0.04 ^*^, ** | Relative reactivity of 23S rRNA residue A752 (ratio to complex C) [2, 12]: 0.87 ± 0.07 ^* | Relative reactivity of 23S rRNA residue A789 (ratio to complex C) [2, 12]: 0.93 ± 0.08 | Relative reactivity of 23S rRNA residue A2058 (ratio to complex C) [2, 12]: 0.38 ± 0.02 ^*^, ** | Relative reactivity of 23S rRNA residue A2059 (ratio to complex C) [2, 12]: 0.57 ± 0.03 ^*^, ** | Relative reactivity of 23S rRNA residue A2062 (ratio to complex C) [2, 12]: 1.15 ± 0.14 | Relative reactivity of 23S rRNA residue C2611 (ratio to complex C) [2, 12]: 0.97 ± 0.05 | Relative reactivity of 23S rRNA residue G2505 (ratio to complex C) [2, 12]: 0.85 ± 0.06 ^* | Relative reactivity of 23S rRNA residue U790 (ratio to complex C) [2, 12]: 0.93 ± 0.08** | Relative reactivity of 23S rRNA residue U2609 (ratio to complex C) [2, 12]: 0.90 ± 0.08 | Relative reactivity of 23S rRNA residue A752 (ratio to complex C) [2, 13]: 0.65 ± 0.05 | Relative reactivity of 23S rRNA residue A789 (ratio to complex C) [2, 13]: 0.78 ± 0.07 | Relative reactivity of 23S rRNA residue A2058 (ratio to complex C) [2, 13]: 0.20 ± 0.02 | Relative reactivity of 23S rRNA residue A2059 (ratio to complex C) [2, 13]: 0.38 ± 0.03 | Relative reactivity of 23S rRNA residue A2062 (ratio to complex C) [2, 13]: 1.33 ± 0.18 | Relative reactivity of 23S rRNA residue C2611 (ratio to complex C) [2, 13]: 0.60 ± 0.09 | Relative reactivity of 23S rRNA residue G2505 (ratio to complex C) [2, 13]: 0.65 ± 0.09 | Relative reactivity of 23S rRNA residue U790 (ratio to complex C) [2, 13]: 0.60 ± 0.07 | Relative reactivity of 23S rRNA residue U2609 (ratio to complex C) [2, 13]: 0.95 ± 0.07 | Relative reactivity of 23S rRNA residue A752 (ratio to complex C) [2, 14]: 0.75 ± 0.05 | Relative reactivity of 23S rRNA residue A789 (ratio to complex C) [2, 14]: 0.82 ± 0.08 | Relative reactivity of 23S rRNA residue A2058 (ratio to complex C) [2, 14]: 0.30 ± 0.01 | Relative reactivity of 23S rRNA residue A2059 (ratio to complex C) [2, 14]: 0.45 ± 0.05 | Relative reactivity of 23S rRNA residue A2062 (ratio to complex C) [2, 14]: 1.20 ± 0.14 | Relative reactivity of 23S rRNA residue C2611 (ratio to complex C) [2, 14]: 0.98 ± 0.05 | Relative reactivity of 23S rRNA residue G2505 (ratio to complex C) [2, 14]: 0.72 ± 0.07 | Relative reactivity of 23S rRNA residue U790 (ratio to complex C) [2, 14]: 0.70 ± 0.07 | Relative reactivity of 23S rRNA residue U2609 (ratio to complex C) [2, 14]: 0.97 ± 0.07 | IC50 (E. coli mutant U754A): 14.8 ± 2.5 µg/mL (≈ 18.2 µM) | Kd ([3]; K*T): 12 ± 2.67 nM | Kd ([3]; KT): 470 ± 48 nM | koff ([3]; read-out: koff,T): 0.000127 s⁻¹ | IC50 [4]: 50 ± 6.5 µg/mL (≈ 61.6 µM) | Inhibition of AcPhe-puromycin synthesis [5]: fails to inhibit | Kd ([6]; K*T): 210 ± 30.9 nM | Kd ([6]; KT): 530 ± 42 nM | Enhancement in dissociation rate constant koff,T by mutation ([6]; L22: Δ82–84 vs wild-type): about 4 fold | Increase in overall dissociation constant K*T by mutation ([6]; L22: Δ82–84 vs wild-type): 25 fold | Reduction in association rate constant kon,T by mutation ([6]; L22: Δ82–84 vs wild-type): 10 fold | koff ([6]; read-out: koff,T): 0.0005 s⁻¹ | Reversal of inactivation of complex C by tylosin ([7]; 4 μΜ tylosin, telithromycin >10 μΜ): entirely reversed | Decrease of kon,T value by polyamines ([7]; 100 μΜ spermine or 50 μΜ spermine and 2 mM spermidine vs no polyamines): 83% | Kd ([7]; K*T, 50 μΜ spermine, 2 mM spermidine): 75.7 ± 8.8 nM | Kd ([7]; K*T, 100 μΜ spermine): 91.4 ± 11.2 nM | Kd ([7]; KT, 50 μΜ spermine, 2 mM spermidine): 1714 ± 13 nM | Kd ([7]; KT, 100 μΜ spermine): 2500 ± 185 nM | Kd ([7]; KT, initial low-affinity site): 500 ± 44 nM | koff.T lower than the rate constant for drop off (Lovmar et al.) ([7]; compared with drop off rate constant of ref 3): 10 times | Increase of KT* value by polyamines ([7]; polyamine buffer vs no polyamines): 10 fold | Decrease in the affinity of telithromycin for the initial site by spermine ([7]; presence of spermine): 5 fold | koff [7]: 0.000137 s⁻¹ | koff ([7]; 100 μΜ spermine): 4.83e-05 s⁻¹ | Kd ([8]; K*T): 22.6 ± 3.22 nM | Kd ([8]; KT): 604 ± 45 nM | Effect of mutation on koff,T constant ([8]; U754A vs wild-type): doubling | IC50 (E. coli mutant U2609C): 41.6 ± 4.3 µg/mL (≈ 51.2 µM) | IC50 (wild-type E. coli cells): 4 ± 0.8 µg/mL (≈ 4.93 µM) | IC50 [9]: 12 ± 2.1 µg/mL (≈ 14.8 µM) | Enhancement of overall constant Κ*T by mutation ([10]; U2609C vs wild-type): 20 fold | koff,T ([10]; U2609C, 4.5 mM Mg^2+, 150 mM NH4^+): 0.0395 ± 0.0031 min^_1 | Kd ([10]; read-out: K*T, U2609C, 4.5 mM Mg^2+, 150 mM NH4^+): 148 ± 18.9 nM | Kd ([10]; read-out: KT, U2609C, 4.5 mM Mg^2+, 150 mM NH4^+): 536 ± 43 nM
